Bioassay records from PubChem.
TRPC4 block = blocks the mouse TRPC4 cation channel; HEK293 TRPC4beta/mu-opioid, DAMGO-evoked Fluo4 calcium flux; hits give low values; B-score at 10 µM; actives 0.39% (n = 300,000);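 active = B-score over 3 SD under the library average, no early fluorescence shift, positive overall ratio signal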
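Assay system: HEK293 cells with stable TRPC4beta plus mu-opioid receptor expression; Probe or stimulus: DAMGO in two steps, submaximal then maximal; Dosing: single-point compound dosing; Measured by: Fluo4 calcium-dye fluorescence, kinetic read; Read-out basis: B score from integrated Fluo4 fluorescence ratio.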
Kir21 block = Kir2.1 (mouse) channel inhibition | AID 1672 | P35561 | HEK293-Kir2.1, FluxOR thallium flux fluorescence; hits give low values | actives 0.85% (n = 310,000) | B-score at 10 µM;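 active = fluorescence ratio B-score at or below minus 3 SD of library scores, with starting-brightness B-score within 2 SD, cut at about -4.2 in these data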;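 also: channel flux triggered by added potassium and thallium sulfate stimulus; B-score of peak minus minimum fluorescence over baseline after thallium stimulus; more negative B-score means stronger Kir2.1 block with less thallium influx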
TRPC6 inh = mouse TRPC6 channel inhibition | Q61143 | HEK293-TRPC6, membrane potential dye, ACh-evoked depolarization; hits give low values | B-score at 10 µM | actives 1.1% (n = 310,000) | AID 2553;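 active = B-score under library mean minus 3 SD, initial fluorescence not abnormally high, positive integrated signal ratio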;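 also: B-score derived from integrated fluorescence ratio over the kinetic read; more negative B-score means stronger inhibition of depolarization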
TRPC4 agonist = activators of mouse TRPC4 channel | Q9QUQ5 | HEK293 TRPC4beta/mu-opioid, Fluo4 calcium fluorescence; hits give high values | B-score at 10 µM | actives 0.49% (n = 310,000);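 active = B-score above 5 SD of library B-scores, and initial fluorescence ratio not above library mean plus 5 SD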;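 also: positive B-score marks a calcium rise read as TRPC4 activation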
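Assay system: HEK293 stable line with TRPC4beta plus mu-opioid receptor. Times: dye 45 min RT, read 110 s. Measured by: kinetic Fluo4 calcium fluorescence. Measure: B score of integrated ratio. Controls: assay buffer as low control, maximal DAMGO as high control.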
TRPC4 PAM = allosterically enhances the mouse TRPC4 cation channel; HEK293 TRPC4beta/mu-opioid, DAMGO EC20, Fluo-4 Ca2+ flux; hits give high values; actives 0.42% (n = 310,000); B-score at 10 µM;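 active = B-score of calcium response area above 5 SD of library B-scores, with initial fluorescence ratio within 5 SD of library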
TRPC6 activator = activators of mouse TRPC6 channel; Q61143; HEK293-TRPC6 membrane potential dye fluorescence; hits give high values; B-score at 10 µM; actives 0.13% (n = 310,000);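 active = B-score of the integrated fluorescence ratio above library mean plus 3 SD, and starting fluorescence ratio within library mean plus 5 SD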;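 also: higher score means more depolarization so channel activation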
Large screens that a line does not name were inactive. Sampled rows, rich in hits. Any-hit rate of the full collection: about 2.9%.

FC(F)C(F)(F)c1cc(-c2ccc(Cl)cc2)n[nH]1	TRPC4 agonist 50
N=c1n(CCN2CCCCC2)c2ccccc2n1CC(=O)c1ccc(Cl)c(Cl)c1	Kir21 block -4.8
CN(CCc1cnn(C)c1)C(=O)C1CCC(=O)N(CC2CCCCC2)C1 (configuration not stated)	none
O=C(CN1CCN(Cc2ccc(Cl)cc2)C1=O)NCCCN1CCN(c2ccc(F)cc2)CC1	TRPC4 block -6
CC(C)N(Cc1nccn1C)C(=O)c1cc(COc2ccc(F)cc2Cl)on1	none
CCC(=O)NC(c1ccc(Cl)cc1Cl)c1ccc2cccnc2c1O (configuration not stated)	none
CCCn1c(=N)c(C#N)cc2c(=O)n3cccc(C)c3nc21	none
Cc1ccc(OCc2cc(C(=O)N(C)CCc3ccccn3)no2)cn1	TRPC4 agonist 81
CC(=O)N(CCC(c1ccccc1)c1ccco1)Cc1cccs1 (configuration not stated)	Kir21 block -8.8
Cc1cc(C)c2cc(C(=O)N3CCN(c4ncccc4C(F)(F)F)CC3)[nH]c2c1	none
CCN(CC)S(=O)(=O)c1cc(C(=O)n2cccn2)c(Cl)cc1Cl	none
